Data: PMC3401285 (Bioorganic & medicinal chemistry letters, 2012)

How the values were obtained:
Assay type in all cases: cell-based
human M4 receptor = target: T1, human M4 receptor (Homo sapiens, UniProt P08173); experiment: Calcium mobilization assay, potency determination; settings: for %AChmax ± SEM: efficacy as % of maximal ACh response, hM4; for hM4 PAM activity (in words): hM4, text statement
T1 sequence (P08173 1-479): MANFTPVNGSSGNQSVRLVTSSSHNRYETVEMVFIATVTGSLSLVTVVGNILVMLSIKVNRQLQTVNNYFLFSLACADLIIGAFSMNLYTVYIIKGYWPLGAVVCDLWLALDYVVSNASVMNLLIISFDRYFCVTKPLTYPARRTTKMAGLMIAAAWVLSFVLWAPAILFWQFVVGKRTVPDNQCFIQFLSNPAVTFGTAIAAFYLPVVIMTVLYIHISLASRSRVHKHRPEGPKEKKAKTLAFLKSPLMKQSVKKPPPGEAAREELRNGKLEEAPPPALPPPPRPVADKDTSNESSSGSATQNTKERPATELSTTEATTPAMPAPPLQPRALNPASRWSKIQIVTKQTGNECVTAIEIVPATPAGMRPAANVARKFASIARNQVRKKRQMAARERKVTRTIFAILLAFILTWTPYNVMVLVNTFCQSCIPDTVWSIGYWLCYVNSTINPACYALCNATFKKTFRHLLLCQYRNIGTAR

M1 = target: T2, M1 (Homo sapiens, UniProt P11229); experiment: Muscarinic selectivity panel, calcium mobilization; settings: concentration up to 30 µM
T2 sequence (P11229 1-460): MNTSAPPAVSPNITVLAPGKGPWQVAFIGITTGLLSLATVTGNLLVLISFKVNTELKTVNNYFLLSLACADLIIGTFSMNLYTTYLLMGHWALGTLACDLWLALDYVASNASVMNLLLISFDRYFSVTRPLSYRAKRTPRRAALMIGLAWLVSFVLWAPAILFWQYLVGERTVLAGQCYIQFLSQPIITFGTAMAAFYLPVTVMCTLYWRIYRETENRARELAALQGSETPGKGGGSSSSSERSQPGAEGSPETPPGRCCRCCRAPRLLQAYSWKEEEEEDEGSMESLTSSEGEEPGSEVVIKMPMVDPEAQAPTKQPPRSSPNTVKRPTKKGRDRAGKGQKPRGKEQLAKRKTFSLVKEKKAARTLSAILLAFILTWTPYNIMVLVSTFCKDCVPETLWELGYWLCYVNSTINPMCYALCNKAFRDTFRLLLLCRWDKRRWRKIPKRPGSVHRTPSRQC
In short: (§1)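 CHO cells stably expressing the human receptor (M1 transfected into CHO K1; M3 and M5 lines donated), grown in Ham's F-12, 10% heat-inactivated FBS, 20 mM HEPES, 500 µg/mL G418. Cells plated at 15,000/well overnight (37 °C, 5% CO2), then loaded 45 min at 37 °C with Fluo-4 AM in HBSS, 20 mM HEPES, 2.5 mM probenecid. Compound preincubated 144 s (0.3% DMSO final) before ACh; calcium read kinetically at 37 °C.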

M2 = target: T3, M2 (Homo sapiens, UniProt P08172); experiment: Muscarinic selectivity panel, calcium mobilization; settings: concentration up to 30 µM
T3 sequence (P08172 1-466): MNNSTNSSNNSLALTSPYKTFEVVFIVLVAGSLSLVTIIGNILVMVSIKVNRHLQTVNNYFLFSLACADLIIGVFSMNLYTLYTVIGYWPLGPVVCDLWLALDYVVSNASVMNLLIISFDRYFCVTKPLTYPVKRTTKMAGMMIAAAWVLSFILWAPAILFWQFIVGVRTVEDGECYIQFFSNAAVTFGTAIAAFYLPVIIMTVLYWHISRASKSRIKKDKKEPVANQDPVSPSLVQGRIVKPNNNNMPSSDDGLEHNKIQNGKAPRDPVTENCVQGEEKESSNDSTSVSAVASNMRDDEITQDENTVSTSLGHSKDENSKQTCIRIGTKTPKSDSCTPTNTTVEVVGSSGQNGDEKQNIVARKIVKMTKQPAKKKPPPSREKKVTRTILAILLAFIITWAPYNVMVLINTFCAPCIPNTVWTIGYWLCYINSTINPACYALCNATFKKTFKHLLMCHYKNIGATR
In short: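 CHO cells stably expressing human M2 and cotransfected with chimeric Gqi5, grown in Ham's F-12, 10% heat-inactivated FBS, 20 mM HEPES, 500 µg/mL G418 plus 500 µg/mL hygromycin B. Plated at 15,000 cells/well overnight (37 °C, 5% CO2), then Fluo-4 AM loaded 45 min at 37 °C in HBSS, 20 mM HEPES, 2.5 mM probenecid. Compound preincubated 144 s (0.3% DMSO final) before ACh; fluorescence read at 37 °C.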

M3 = M3 (Homo sapiens, UniProt P20309); experiment: Muscarinic selectivity panel, calcium mobilization; settings: concentration up to 30 µM
Sequence of M3 (P20309 whole entry): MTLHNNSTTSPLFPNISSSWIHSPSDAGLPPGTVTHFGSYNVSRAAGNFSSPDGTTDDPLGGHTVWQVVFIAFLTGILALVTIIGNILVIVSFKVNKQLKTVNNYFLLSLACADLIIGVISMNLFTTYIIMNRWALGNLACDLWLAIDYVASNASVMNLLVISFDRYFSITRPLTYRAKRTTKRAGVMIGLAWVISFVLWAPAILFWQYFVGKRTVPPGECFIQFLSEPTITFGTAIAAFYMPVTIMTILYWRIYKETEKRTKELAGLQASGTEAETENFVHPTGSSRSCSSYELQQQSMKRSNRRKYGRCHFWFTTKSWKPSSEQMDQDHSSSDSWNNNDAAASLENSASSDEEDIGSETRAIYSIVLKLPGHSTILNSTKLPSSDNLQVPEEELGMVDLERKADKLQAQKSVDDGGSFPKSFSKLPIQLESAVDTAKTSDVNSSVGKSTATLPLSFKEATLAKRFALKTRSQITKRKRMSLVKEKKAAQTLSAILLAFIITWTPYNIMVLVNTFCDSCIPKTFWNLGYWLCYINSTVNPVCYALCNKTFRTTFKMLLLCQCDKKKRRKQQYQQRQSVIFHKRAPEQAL
In short: as §1

M5 = target: T4, M5 (Homo sapiens, UniProt P08912); experiment: Muscarinic selectivity panel, calcium mobilization; settings: concentration up to 30 µM
T4 sequence (P08912 1-532): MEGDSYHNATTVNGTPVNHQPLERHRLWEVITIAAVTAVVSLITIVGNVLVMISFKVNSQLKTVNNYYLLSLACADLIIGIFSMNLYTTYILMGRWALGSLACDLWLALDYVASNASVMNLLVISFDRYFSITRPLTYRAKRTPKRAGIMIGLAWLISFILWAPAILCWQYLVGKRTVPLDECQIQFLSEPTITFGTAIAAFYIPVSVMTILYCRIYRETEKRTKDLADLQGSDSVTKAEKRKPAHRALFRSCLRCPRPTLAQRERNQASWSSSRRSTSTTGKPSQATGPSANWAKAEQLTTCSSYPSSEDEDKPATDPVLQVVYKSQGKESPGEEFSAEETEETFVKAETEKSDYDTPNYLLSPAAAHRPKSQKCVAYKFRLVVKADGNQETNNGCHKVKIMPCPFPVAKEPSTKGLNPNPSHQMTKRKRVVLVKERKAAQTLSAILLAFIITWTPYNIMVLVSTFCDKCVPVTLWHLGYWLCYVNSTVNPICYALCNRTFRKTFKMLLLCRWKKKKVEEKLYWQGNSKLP
In short: as §1

| SMILES | %AChmax ± SEM (human M4 receptor) | hM4 PAM activity (in words) (human M4 receptor) | other results |
| --- | --- | --- | --- |
| COc1ccc(C)c2sc(C(=O)Nc3ccncc3)nc12 [Compound 44] | Weak | – | – |
| COc1ccc(C)c2sc(C(=O)NC3CCCC3)nc12 [Compound 48] | Weak | – | – |
| COc1ccc(C)c2sc(NC(=O)C3CCCCO3)nc12 (centres unmarked) [Compound 16] | – | deleterious to activity | – |
| O=C(Nc1nc2ccccc2s1)C1CCCCO1 (centres unmarked) [Compound 50] | – | not tolerated | – |
| COc1ccc(C)c2sc(NC(=O)c3ccncc3)nc12 [Compound 21, N-(4-methoxy-7-methylbenzo[d]thiazol-2-yl)isonicotinamide] | – | – | activity at M1 (M1): inactive; activity at M2 (M2): inactive; activity at M3 (M3): inactive; activity at M5 (M5): inactive |
| COc1ccc(C)c2sc(C(=O)NC3COC3)nc12 [Compound 49] | Weak | – | – |

Continued, in another order:

| %AChmax ± SEM (human M4 receptor) | hM4 PAM activity (in words) (human M4 receptor) | SMILES | other results |
| --- | --- | --- | --- |
| Weak | – | COc1ccc(C)c2sc(NC(=O)C(C)C)nc12 [Compound 7] | – |
| – | deleterious to activity | COc1ccc(C)c2sc(NC(=O)C3CCCOC3)nc12 (centres unmarked) [Compound 17] | – |
